Measurements reported in ChEMBL document CHEMBL5325503, “Structure Guided Design, Synthesis, and Biological Evaluation of Oxetane-Containing Indole Analogues” (Bioorg Med Chem, 2023).
pIC50: −log10 of the molar value. Active and inactive are the calls of the source. No cut-off for these calls is given here.

Experiments:
Tubulin = Tubulin (Bos taurus, UniProt Q6B856+Q862L2+Q862F3); assay: Inhibition of bovine brain tubulin polymerization preincubated for 15 mins followed by GTP addition and measured after 20 mins by turbidimetric analysis
How it was run: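 Mixtures (0.25 mL final) held 10 μM (1 mg/mL) bovine brain tubulin, 0.8 M monosodium glutamate pH 6.6, 4% DMSO and compound. Preincubated 15 min at 30 °C without GTP, chilled to 0 °C, then GTP added to 0.1 mM final. Warmed to 30 °C, turbidity followed at 350 nm for 20 min. IC50 = concentration halving polymerization extent at 20 min.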

MDA-MB-231 = assay: Cytotoxicity against human MDA-MB-231 cells assessed as inhibition of cell growth incubated for 48 hrs by SRB assay; type: functional, cell-based; details: MDA-MB-231, 48 h
How it was run: (§1)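 Seeded at 12,000 cells/well in triplicate and grown 24 h at 37 °C, 5% CO2 in high-glucose DMEM with 10% FBS and 30 μg/mL gentamicin. Serial dilutions in medium from 10 mg/mL DMSO stocks, 48 h exposure. Fixed with TCA (6% final), SRB-stained, dye solubilized in 10 mM Tris, A530.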

PANC-1 [1] = assay: Inhibition of cell migration in human PANC-1 cells at 0.5 to 1 uM incubated for 48 hrs by scratch wound healing assay; type: functional, cell-based; details: dose 0.5-1 µM
How it was run: (§2)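 About 1 × 10^5 cells seeded per well of a 6-well plate in DMEM with 10% heat-inactivated FBS and 30 μg/mL gentamicin at 37 °C, 5% CO2. Grown to 70–80% confluency, scratched with a 10 μL pipette tip, medium replaced. Two wells per condition at 0.5 or 1 μM, DMSO ≤0.2% final, with two control wells. Gap imaged by automated microscopy (4X) over 48 h.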

PANC-1 [2] = assay: Inhibition of cell migration in human PANC-1 cells at 0.5 uM incubated for 1 to 40 hrs by scratch wound healing assay; type: functional, cell-based; details: time 1-40 hrs; how it was run: as §2
PANC-1 [3] = assay: Inhibition of cell migration in human PANC-1 cells at 1 uM incubated at 40 hrs by scratch wound healing assay; type: functional, cell-based; how it was run: as §2
PANC-1 [4] = assay: Cytotoxicity against human PANC-1 cells assessed as inhibition of cell growth incubated for 48 hrs by SRB assay; type: functional, cell-based; details: PANC-1, 48 h; how it was run: as §1
MCF7 [5] = assay: Cytotoxicity against human MCF7 cells assessed as inhibition of cell growth incubated for 96 hrs by SRB assay; details: MCF7, 96 h
MCF7 [6] = assay: Cytotoxicity against human MCF7 cells assessed as inhibition of cell growth incubated for 48 hrs by SRB assay; type: functional, cell-based; details: MCF7, 48 h

COc1cc(C2(c3c(-c4ccccc4)[nH]c4cc(Br)ccc34)COC2)cc(OC)c1OC
IC50 (Tubulin): > 20000 nM | pIC50 (MDA-MB-231): 5.72 | inhibition (PANC-1 [1]): Active | inhibition (PANC-1 [2]): Active | inhibition (PANC-1 [3]): Active | pIC50 (PANC-1 [4]): 6.37 | pIC50 (MCF7 [5]): 6.33

COc1ccc(-c2[nH]c3cc(Cl)ccc3c2C2(c3cc(OC)c(OC)c(OC)c3)COC2)cc1
IC50 (Tubulin): > 20000 nM | pIC50 (MCF7 [6]): 5.43

COc1ccc2c(C3(c4cc(OC)c(OC)c(OC)c4)COC3)c(-c3ccc(OC)c(O)c3)[nH]c2c1
IC50 (Tubulin): > 20000 nM | pIC50 (MCF7 [6]): 5.80

COc1cccc(-c2[nH]c3ccccc3c2C2(c3cc(OC)c(OC)c(OC)c3)COC2)c1
IC50 (Tubulin): > 20000 nM | pIC50 (MCF7 [5]): 5.32

COc1cc(C2(c3c(-c4ccccc4)[nH]c4ccccc34)COC2)cc(OC)c1OC
IC50 (Tubulin): > 20000 nM | pIC50 (MCF7 [5]): < 5.30

COc1cc(C2(c3c(-c4ccc(C)cc4)[nH]c4ccccc34)COC2)cc(OC)c1OC
IC50 (Tubulin): > 20000 nM | pIC50 (MCF7 [5]): < 5.30

COc1cc(C2(c3c(-c4ccccc4)[nH]c4cc(Cl)ccc34)COC2)cc(OC)c1OC
IC50 (Tubulin): > 20000 nM | pIC50 (MDA-MB-231): 5.66 | pIC50 (PANC-1 [4]): 5.96 | pIC50 (MCF7 [5]): 6.08

COc1cc(C2(c3c(-c4ccccc4)[nH]c4c(OC)cccc34)COC2)cc(OC)c1OC
IC50 (Tubulin): > 20000 nM | pIC50 (MDA-MB-231): 5.52 | inhibition (PANC-1 [1]): Active | inhibition (PANC-1 [2]): Active | inhibition (PANC-1 [3]): Active | pIC50 (PANC-1 [4]): 6.36 | pIC50 (MCF7 [5]): 6.11

COc1ccc2[nH]c(-c3ccc(C)cc3)c(C3(c4cc(OC)c(OC)c(OC)c4)COC3)c2c1
IC50 (Tubulin): > 20000 nM | pIC50 (MCF7 [5]): < 5.30

COc1ccc(-c2[nH]c3ccccc3c2C2(c3cc(OC)c(OC)c(OC)c3)COC2)cc1
IC50 (Tubulin): > 20000 nM | pIC50 (MCF7 [5]): < 5.30

COc1cc(C2(c3c(-c4ccc(C)cc4)[nH]c4cc(Br)ccc34)COC2)cc(OC)c1OC
IC50 (Tubulin): > 20000 nM | pIC50 (MCF7 [5]): 5.77

COc1cc(C2(c3c(-c4ccc(C)cc4)[nH]c4cc(Cl)ccc34)COC2)cc(OC)c1OC
IC50 (Tubulin): > 20000 nM | pIC50 (MCF7 [5]): 5.57

COc1ccc2[nH]c(-c3ccccc3)c(C3(c4cc(OC)c(OC)c(OC)c4)COC3)c2c1
IC50 (Tubulin): > 20000 nM | pIC50 (MCF7 [5]): 5.49

COc1cc(C2(c3c(-c4ccccc4)[nH]c4ccc(Br)cc34)COC2)cc(OC)c1OC
IC50 (Tubulin): > 20000 nM | pIC50 (MCF7 [5]): 5.66
